Blank lines part the entries; values can stand above or below the molecule they belong to.
Tests used:
E. coli RNAP TEC [1] = target: T1, E. coli RNAP TEC (Escherichia coli, UniProt P0A8T7+P0A8V2); test: Time-resolved nucleotide addition; format: biochemical; conditions: i − 7 6-MI TECs; 200 µM NTP, 25°C
[2] = target: GMP-extended TEC (TEC17), E. coli RNAP (Escherichia coli, UniProt P0A8T7+P0A8V2); format: binding
E. coli RNAP TEC [3] = target: T1, E. coli RNAP TEC; test: PPi release, coupled PPase / MDCC-PBP stopped-flow assay; format: biochemical
TEC = conditions: absence of the next incoming substrate NTP; cited from earlier work
E. coli RNAP TEC [4] = target: T1, E. coli RNAP TEC; format: biochemical; conditions: time-resolved, saturating TGT (5 µM)
[5] = target: TEC assembled using β′M932A RNAP (Escherichia coli, UniProt P0A8T7+P0A8V2, M932A); test: Equilibrium TGT titration of extended TECs, β′M932A RNAP; format: binding
How it was run: (§1)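 E. coli RNAP TECs (template strand limiting at 1 µM) on a synthetic scaffold, with 6-MI or 2-AP in the template or 2-AP added at the RNA 3′ end. Extended 10 min at 25°C in TB10 (pH 7.5) with 5 µM substrate and 0.2 nM yeast PPase. TGT added afterwards, 5 min more. Emission peaks: 6-MI 420 nm (ex 340), 2-AP 375 nm (ex 330). KTGT from a dissociation-equilibrium fit; errors are SD of best-fit estimates.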

[6] = target: TEC assembled using β′H936A RNAP (Escherichia coli, UniProt P0A8T7+P0A8V2, H936A); test: Equilibrium TGT titration of extended TECs, β′H936A RNAP; format: binding; conditions: β′His936 substituted with alanine
How it was run: as §1

[7] = target: TEC assembled using β′R933A RNAP (Escherichia coli, UniProt P0A8T7+P0A8V2, R933A); test: Equilibrium TGT titration of extended TECs, β′R933A RNAP; format: binding; conditions: β′Arg933 substituted with alanine
How it was run: as §1

ΔTL RNAP TEC = test: Equilibrium TGT titration of extended TECs, ΔTL RNAP; format: binding, Escherichia coli; conditions: AMP-extended TEC, TL domain replaced by a two-alanine linker
How it was run: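 Two-alanine-linker ΔTL RNAP TECs (template strand limiting at 1 µM) with a base-analog fluorophore in the template. Extended 1.5 h at 25°C in TB10 (pH 7.5) with 5 µM substrate and 0.2 nM yeast PPase. TGT added post-catalytically for 5 min more. Fluorescence taken at the emission peak: 6-MI 420 nm (ex 340) or 2-AP 375 nm (ex 330). Titration fitted to dissociation-equilibrium equations.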

β′N458D TEC = β′N458D TEC (Escherichia coli, UniProt P0A8T7+P0A8V2, N458D); test: Equilibrium TGT titration of extended TECs, β′N458D RNAP; format: binding; conditions: AMP-extended β′N458D TEC
How it was run: as §1

[8] = target: TEC assembled with wild-type E. coli RNAP (Escherichia coli, UniProt P0A8T7+P0A8V2); test: Equilibrium TGT titration of extended TECs, fluorescence of base analogs; format: binding
How it was run: as §1

RNAP = conditions: cited from earlier work

nucleotide addition, half-life (E. coli RNAP TEC [1]): ~0.008 s
SMILES: Nc1ccn([C@@H]2O[C@H](COP(=O)(O)O)[C@@H](O)[C@H]2O)c(=O)n1 [CMP]

decrease in fluorescence upon CMPcPP binding to the TEC [2]: ~15%
effect on fluorescence in the absence of TGT [2]: failed to increase fluorescence
effect on TGT action ([2]; templated CMPcPP): able to counter the effect of TGT
SMILES: Nc1ccn([C@@H]2O[C@H](COP(=O)(O)CP(=O)(O)OP(=O)(O)O)[C@@H](O)[C@H]2O)c(=O)n1 [CMPcPP, cytidine-5′-[(α,β)-methyleno]triphosphate]

PPi to MDCC-PBP·Pi conversion rate (E. coli RNAP TEC [3]; 10 µM PPase): 120 s⁻¹
rate of PPi release from the TEC (E. coli RNAP TEC [3]; same TEC as Johnson et al., PPase-MDCC-PBP method): 120 s⁻¹
SMILES: O=P(O)(O)OP(=O)(O)O [PPi, pyrophosphate]
rate of PPi release from the TEC (TEC): 2.9 s⁻¹

nucleotide addition, half-life (E. coli RNAP TEC [1]): ~0.02 s
SMILES: O=c1ccn([C@@H]2O[C@H](COP(=O)(O)O)[C@@H](O)[C@H]2O)c(=O)[nH]1 [UMP]

Further lines, the molecule ahead of its results:

SMILES: Nc1nc2c(ncn2[C@@H]2O[C@H](COP(=O)(O)O)[C@@H](O)[C@H]2O)c(=O)[nH]1 [GMP]
nucleotide addition, half-life (E. coli RNAP TEC [1]): ~0.02 s

SMILES: Nc1ncnc2c1ncn2[C@@H]1O[C@H](COP(=O)(O)O)[C@@H](O)[C@H]1O [AMP]
nucleotide addition, half-life (E. coli RNAP TEC [1]): ~0.02 s

SMILES: CC(=O)O[C@@H]1[C@H](N)[C@@H](OP(=O)(O)O)[C@@]2(C(=O)O)CS[C@@](O)(C(N)=O)[C@@H]1O2 [TGT, tagetitoxin]
effect on forward translocation (E. coli RNAP TEC [4]): does not affect the rate of forward translocation
quenching of the fluorescence of 3′ RNA 2-AP by TGT ([5]; 2-AP ribonucleoside monophosphate-extended β′M932A TEC): did not quench
apparent KTGT relative to wild-type TEC ([5]; β′M932A TEC, higher): 5 fold
increase in KTGT relative to wild-type [6]: > 7 fold
increase in KTGT relative to wild-type [7]: > 7 fold
response of TEC to TGT action (ΔTL RNAP TEC): completely resistant
move into the pre-translocated state at saturating TGT concentrations (β′N458D TEC): ≤ 20%
quenching of the fluorescence of 3′ RNA 2-AP by TGT ([8]; 2-AP ribonucleoside monophosphate-extended TEC, wild-type): 2 fold
increase of apparent TGT binding constant relative to rNMP-extended TECs ([8]; TECs lacking a 2′-OH group at the RNA 3′ end): ~10 fold
increase in KTGT relative to rNMP-extended TECs ([8]; TECs lacking a 3′ OH group at the RNA 3′ end): approximately 5 fold
effect on translocation state of extended TECs ([8]; TGT added post-catalytically): quantitatively moves extended TECs into the pre-translocated state
effect on pyrophosphorolysis (RNAP): strongly inhibit

Reference: paper PMC3424550 (Nucleic Acids Research, 2012)
